Experimental data from ChEMBL document CHEMBL1125912, “Topically active carbonic anhydrase inhibitors. 4. [(Hydroxyalkyl)sulfonyl]benzene and [(hydroxyalkyl)sulfonyl]thiophenesulfonamides” (J Med Chem, 1991).
In brackets after ≈: the same amount, converted by molar mass.

Legend:
Oryctolagus cuniculus [1] = species on record: Oryctolagus cuniculus; assay: Maximum fall in IOP after 50 uL dose of 0.5% concentration in alpha-CT rabbit model.; assay type: functional
Summary of the method: (§1)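 Alpha-chymotrypsinized rabbit model of ocular hypertension. Single 50-µL bilateral instillation of a 0.5% (w/v) solution in 0.5% aqueous (hydroxyethyl)cellulose vehicle. Read-out is the fall in IOP.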

Oryctolagus cuniculus [2] = assay: Tested in vivo for the IOP (intraocular pressure) recovery after 50 uL dose of 2% concentration in albino rabbits.; assay type: functional, Eye
Summary of the method: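 Conscious albino rabbits. Aqueous humor production was assessed indirectly by IOP recovery rate. A single bilateral 50-µL instillation of 2% (w/v) in 0.5% aqueous (hydroxyethyl)cellulose vehicle was given. Results are percent change from control, tested by Dunnett's two-tailed test (P<0.05).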

[3] = Dissociation constant (pKa) (determined in 30% EtOH/water); assay type: physicochemical
Carbonic anhydrase 2 = Carbonic anhydrase 2 (Homo sapiens, UniProt P00918); assay: Inhibitory activity against human carbonic anhydrase II using pH stat assay; assay type: functional; conditions: read-out: I50
[4] = Solubility (buffer pH 7.4); assay type: physicochemical; conditions: read-out: S
Summary of the method: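 Solubility in 50 mM phosphate buffer, pH 7.4.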

[5] = Partition coefficient (pH 7.4); assay type: ADME; conditions: octanol/water
Summary of the method: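 1-Octanol/phosphate buffer partition at pH 7.4 and 0.1 ionic strength. The compound was equilibrated between the phases and the concentration in each phase was measured by UV spectrophotometry.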

Oryctolagus cuniculus [6] = species on record: Oryctolagus cuniculus; assay: Maximum fall in IOP after 50 uL dose of 0.5% concentration in alpha-CT rabbit model; assay type: functional; summary of the method: as §1
Oryctolagus cuniculus [7] = species on record: Oryctolagus cuniculus; assay: Maximum fall in IOP after 50uL dose of 0.5% concentration in alpha-CT rabbit model; ns = 'no significant statistical change'; assay type: functional, organism-based; summary of the method: as §1
Oryctolagus cuniculus [8] = species on record: Oryctolagus cuniculus; assay: Maximum fall in IOP after 50 microL dose of 0.5% concentration in alpha-CT rabbit model.; assay type: functional; summary of the method: as §1

pKa [3] | IC50 (Carbonic anhydrase 2) | solubility [4] | D [5] | Structure (SMILES) | Max fall in IOP (Oryctolagus cuniculus [1]) | Change from control (Oryctolagus cuniculus [2]) | Max fall in IOP (Oryctolagus cuniculus [6]) | Max fall in IOP (Oryctolagus cuniculus [7]) | Max fall in IOP (Oryctolagus cuniculus [8])
9.38 | 24 nM | 6600 µg/mL (≈ 24.9 mM) | 0.14 | NS(=O)(=O)c1ccc(S(=O)(=O)CCO)cc1 | -10.8 mmHg | -41% | – | – | –
9.28 | 25 nM | 3500 µg/mL (≈ 11.4 mM) | 0.82 | CC(C)(O)CCS(=O)(=O)c1ccc(S(N)(=O)=O)cc1 | – | – | – | – | –
9.3 | 18 nM | – | 0.45 | CC(C)CNCCCS(=O)(=O)c1ccc(S(N)(=O)=O)s1 | – | – | – | – | –
9.32 | 10 nM | 9500 µg/mL (≈ 37.5 mM) | 7 | NS(=O)(=O)c1ccc(SCCCO)s1 | – | – | – | – | –
9.18 | 4 nM | 4300 µg/mL (≈ 13.8 mM) | 0.55 | NS(=O)(=O)c1ccc(S(=O)(=O)CCCCO)c(F)c1 | – | – | – | – | –
10.2 | 9 nM | 800 µg/mL (≈ 3.06 mM) | 8.48 | NS(=O)(=O)c1ccc(SCCCCO)cc1 | – | – | – | – | –
9.02 | 4.5 nM | 6600 µg/mL (≈ 22.2 mM) | 0.39 | NS(=O)(=O)c1ccc(S(=O)(=O)CCCO)c(F)c1 | – | -43% | -6.2 mmHg | – | –
9.38 | 23 nM | 100 µg/mL (≈ 0.342 mM) | 9.1 | NS(=O)(=O)c1ccc(SCCCO)c([N+](=O)[O-])c1 | – | – | – | – | –
8.65 | 6 nM | 22000 µg/mL (≈ 81.1 mM) | 0.29 | NS(=O)(=O)c1ccc(S(=O)(=O)CCO)s1 | – | – | – | – | –
8.32 | 6 nM | 14600 µg/mL (≈ 51.2 mM) | 0.44 | NS(=O)(=O)c1ccc(S(=O)(=O)CCCO)s1 | – | – | – | – | –
9.6 | 7 nM | 2100 µg/mL (≈ 7.16 mM) | 0.25 | NS(=O)(=O)c1ccc(S(=O)(=O)CCCCO)cc1 | – | – | – | – | –
10 | 20 nM | 400 µg/mL (≈ 1.45 mM) | 25.2 | CC(C)(O)CCSc1ccc(S(N)(=O)=O)cc1 | – | -51% | – | No significance | –
9.45 | 9 nM | 280 µg/mL (≈ 0.994 mM) | 39 | NS(=O)(=O)c1ccc(SCCCO)c(Cl)c1 | – | – | – | – | –
9.5 | 51 nM | 13200 µg/mL (≈ 47.1 mM) | 0.25 | Nc1cc(S(N)(=O)=O)ccc1S(=O)(=O)CCO | – | – | – | – | –
9.27 | – | 3500 µg/mL (≈ 15 mM) | 2.3 | NS(=O)(=O)c1ccc(SCCO)cc1 | – | – | – | – | –
9.28 | 900 nM | 53000 µg/mL (≈ 164 mM) | 0.002 | NS(=O)(=O)c1ccc(S(=O)(=O)CCCO)c(C(=O)O)c1 | – | – | – | – | –
8.2 | – | – | – | NS(=O)(=O)c1cc2c(s1)S(=O)(=O)CCC2O (stereo not drawn) | -6.9 mmHg | -40% | – | – | –
10.5 | – | 8000 µg/mL (≈ 29.5 mM) | – | CC(=O)OCCCCc1ccc(S(N)(=O)=O)cc1 | – | – | – | – | –
10.3 | – | 1200 µg/mL (≈ 4.21 mM) | 73 | CC(=O)OCCCCCc1ccc(S(N)(=O)=O)cc1 | -6.4 mmHg | -33% | – | – | –
– | – | – | – | CC(=O)Oc1ccc2cc(S(N)(=O)=O)sc2c1 | – | -43% | – | – | -5.5 mmHg
9.3 | 700 nM | 1300 µg/mL (≈ 4.26 mM) | 5.5 | COC(=O)c1cc(S(N)(=O)=O)ccc1SCCCO | – | -30% | -4.5 mmHg | – | –
10.3 | 15 nM | 14700 µg/mL (≈ 64.1 mM) | 3.7 | NS(=O)(=O)c1ccc(CCCCO)cc1 | – | – | – | – | –
9.5 | 3 nM | 9300 µg/mL (≈ 34.8 mM) | 9 | NS(=O)(=O)c1ccc(SCCCCO)s1 | – | – | – | – | –
10.2 | – | 1600 µg/mL (≈ 6.22 mM) | 9.6 | CC(=O)OCCCc1ccc(S(N)(=O)=O)cc1 | – | -18% | – | – | -4.5 mmHg
8.98 | 12 nM | 7200 µg/mL (≈ 25.8 mM) | 0.23 | NS(=O)(=O)c1ccc(S(=O)(=O)CCCO)cc1 | – | -37% | – | No significance | –

pKa [3] | IC50 (Carbonic anhydrase 2) | solubility [4] | D [5] | Structure (SMILES) | Max fall in IOP (Oryctolagus cuniculus [1]) | Change from control (Oryctolagus cuniculus [2]) | Max fall in IOP (Oryctolagus cuniculus [6]) | Max fall in IOP (Oryctolagus cuniculus [7]) | Max fall in IOP (Oryctolagus cuniculus [8])
9.25 | 4.3 nM | 600 µg/mL (≈ 2.18 mM) | 10.9 | NS(=O)(=O)c1ccc(SCCCCCO)cc1 | – | – | – | – | –
– | – | 80 µg/mL (≈ 0.208 mM) | – | CC(C)COC(=O)OCCCS(=O)(=O)c1ccc(S(N)(=O)=O)s1 | – | – | – | – | –
10.4 | – | 9300 µg/mL (≈ 33.5 mM) | 0.01 | NS(=O)(=O)c1ccc(SCCO)c(C(=O)O)c1 | – | – | – | – | –
9.42 | 21 nM | 500 µg/mL (≈ 1.8 mM) | 2.4 | NS(=O)(=O)c1ccc(SCCO)c([N+](=O)[O-])c1 | – | – | – | – | –
8.1 | 4.5 nM | 970 µg/mL (≈ 2.71 mM) | 0.72 | COCC(=O)OCCCS(=O)(=O)c1ccc(S(N)(=O)=O)s1 | – | – | – | – | –
10.3 | 8 nM | 2600 µg/mL (≈ 10.7 mM) | 11 | NS(=O)(=O)c1ccc(CCCCCO)cc1 | – | -38% | – | – | –
9.76 | 9 nM | 6000 µg/mL (≈ 23.9 mM) | 5.3 | NS(=O)(=O)c1ccc(SCCO)c(F)c1 | – | -34% | – | No significance | –
9.15 | 23 nM | 8400 µg/mL (≈ 28.5 mM) | 0.33 | Nc1cc(S(N)(=O)=O)ccc1S(=O)(=O)CCCO | – | – | – | – | –
– | 20 nM | – | – | NS(=O)(=O)c1ccc(CCCO)c(F)c1 | – | – | – | – | –
8.67 | 2.3 nM | 9900 µg/mL (≈ 33.1 mM) | 0.46 | NS(=O)(=O)c1ccc(S(=O)(=O)CCCCO)s1 | – | – | – | – | –
9.46 | 30 nM | 49000 µg/mL (≈ 205 mM) | 2.4 | NS(=O)(=O)c1ccc(SCCO)s1 | – | – | – | – | –
9.2 | 30 nM | 33400 µg/mL (≈ 103 mM) | 0.34 | COC(=O)c1cc(S(N)(=O)=O)ccc1S(=O)(=O)CCO | – | -24% | -6.3 mmHg | – | –
8 | – | 800 µg/mL (≈ 2.47 mM) | 0.9 | NS(=O)(=O)c1ccc(S(=O)(=O)CCCO)c([N+](=O)[O-])c1 | – | – | – | – | –
– | – | – | – | NS(=O)(=O)c1cc2ccc(O)cc2s1 | – | -31% | – | – | -5.4 mmHg
9 | 5 nM | 3300 µg/mL (≈ 11.6 mM) | 0.25 | NS(=O)(=O)c1ccc(S(=O)(=O)CCO)c(F)c1 | – | -37% | – | No significance | –
8.65 | 5.5 nM | 880 µg/mL (≈ 2.81 mM) | 1.3 | CC(=O)OCCS(=O)(=O)c1ccc(S(N)(=O)=O)s1 | – | – | – | – | –
10.2 | 20 nM | 1400 µg/mL (≈ 5.66 mM) | 6.25 | NS(=O)(=O)c1ccc(SCCCO)cc1 | – | – | – | – | –
9.94 | 10000 nM | 8800 µg/mL (≈ 30.2 mM) | 0.01 | NS(=O)(=O)c1ccc(SCCCO)c(C(=O)O)c1 | – | – | – | – | –
9.64 | 3.5 nM | 900 µg/mL (≈ 3.39 mM) | 9.8 | NS(=O)(=O)c1ccc(SCCCO)c(F)c1 | – | -30% | -3.6 mmHg | – | –
10.2 | 64 nM | 20000 µg/mL (≈ 92.9 mM) | 1.48 | NS(=O)(=O)c1ccc(CCCO)cc1 | – | – | – | – | –
9.35 | – | 14900 µg/mL (≈ 50.5 mM) | – | NS(=O)(=O)c1ccc(S(=O)(=O)CC(O)CO)cc1 (stereo not drawn) | – | – | – | – | –
9.82 | 1.5 nM | 1000 µg/mL (≈ 3.58 mM) | 19 | NS(=O)(=O)c1ccc(SCCCCO)c(F)c1 | – | – | – | – | –
8.9 | 20 nM | 1500 µg/mL (≈ 4.45 mM) | 0.5 | COC(=O)c1cc(S(N)(=O)=O)ccc1S(=O)(=O)CCCO | – | – | – | – | –
8.05 | 5 nM | 920 µg/mL (≈ 2.81 mM) | 1.47 | CC(=O)OCCCS(=O)(=O)c1ccc(S(N)(=O)=O)s1 | – | – | – | – | –
